# According to ChEMBL document CHEMBL3864121, “Development of ebsulfur analogues as potent antibacterials against methicillin-resistant Staphylococcus aureus” (Bioorg Med Chem, 2016):
# Activity calls are given as the source filed them. The rule behind the calls is not given here.
# What was measured:
# Enterococcus = assay: Antibacterial activity against Vancomycin-resistant Enterococcus measured after overnight incubation by broth double-dilution method; format: functional
# Procedure, shortened: (§1)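 MIC by broth double-dilution in liquid Mueller-Hinton medium. Values are reported in µg/mL.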
# Staphylococcus aureus [1] = assay: Bacteriostatic activity against methicillin-resistant Staphylococcus aureus S22 at 4 times MIC measured after 24 hrs by time kill analysis; format: functional
# Staphylococcus aureus [2] = assay: Antibacterial activity against methicillin-resistant Staphylococcus aureus S22 using 1 10^6CFU/ml measured after overnight incubation by broth double-dilution method; format: functional
# Staphylococcus aureus [3] = assay: Antibacterial activity against methicillin-resistant Staphylococcus aureus S17 measured after overnight incubation by broth double-dilution method; format: functional; procedure, shortened: as §1
# [4] = Cytotoxicity against HEK293 cells assessed as cell death at […] measured after 24 hrs by resazurin dye-based fluorescence analysis relative to untreated control; format: toxicity; conditions: human, hek293, 24 h
# Staphylococcus aureus [5] = assay: Antibacterial activity against methicillin-resistant Staphylococcus aureus G6 measured after overnight incubation by broth double-dilution method; format: functional; procedure, shortened: as §1
# Staphylococcus aureus [6] = assay: Antibacterial activity against methicillin-resistant Staphylococcus aureus C1 measured after overnight incubation by broth double-dilution method; format: functional; procedure, shortened: as §1
# Staphylococcus aureus [7] = assay: Antibacterial activity against methicillin-resistant Staphylococcus aureus NRS77 measured after overnight incubation by broth double-dilution method; format: functional; procedure, shortened: as §1
# Staphylococcus aureus [8] = assay: Antibacterial activity against methicillin-resistant Staphylococcus aureus C14 measured after overnight incubation by broth double-dilution method; format: functional; procedure, shortened: as §1
# Enterococcus faecium = assay: Antibacterial activity against Enterococcus faecium BM4105-RF measured after overnight incubation by broth double-dilution method; format: functional; procedure, shortened: as §1
# [9] = system: Staphylococcus epidermidis; assay: Antibacterial activity against Staphylococcus epidermidis ATCC 35984 measured after overnight incubation by broth double-dilution method; format: functional; conditions: RP62A
# Procedure, shortened: (§2)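 MIC by broth double-dilution in Mueller-Hinton medium. Re-testing at the time-kill inoculum used 1×10^6 CFU/mL.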
# Staphylococcus aureus [10] = assay: Bacteriostatic activity against methicillin-resistant Staphylococcus aureus S22 at MIC measured up to 3 to 6 hrs by time kill analysis; format: functional
# [11] = Cytotoxicity against mouse RBCs assessed as hemolysis up to […] measured after 1 hr; format: toxicity, Erythrocyte; conditions: mouse red blood cells, read-out: Activity
# Staphylococcus aureus [12] = assay: Antibacterial activity against methicillin-resistant Staphylococcus aureus ATCC 33591 measured after overnight incubation by broth double-dilution method; format: functional; procedure, shortened: as §1
# Staphylococcus aureus [13] = assay: Antibacterial activity against methicillin-resistant Staphylococcus aureus C16 measured after overnight incubation by broth double-dilution method; format: functional; procedure, shortened: as §1
# Staphylococcus aureus [14] = assay: Antibacterial activity against methicillin-sensitive Staphylococcus aureus ATCC 29213 measured after overnight incubation by broth double-dilution method; format: functional; procedure, shortened: as §1
# Staphylococcus aureus [15] = assay: Antibacterial activity against methicillin-resistant Staphylococcus aureus G12 measured after overnight incubation by broth double-dilution method; format: functional; procedure, shortened: as §1
# Staphylococcus aureus [16] = assay: Antibacterial activity against methicillin-resistant Staphylococcus aureus S22 measured after overnight incubation by broth double-dilution method; format: functional; procedure, shortened: as §1
# [17] = system: Staphylococcus epidermidis RP62A; assay: Inhibition of thioredoxin reductase in Staphylococcus epidermidis ATCC 35984 assessed as induction of ROS production at 1 to 4 times MIC measured after 1 hr by DCFH-DA staining-based fluorescence microscopic analysis
# Procedure, shortened: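 Untreated cells served as the negative control and 1 mM H2O2 as the positive control. Cells were stained with DCFH-DA (40 µg/mL) and ROS were visualized by fluorescence microscopy.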
# Staphylococcus aureus [18] = assay: Antibacterial activity against methicillin-resistant Staphylococcus aureus S14 measured after overnight incubation by broth double-dilution method; format: functional; procedure, shortened: as §1
# Staphylococcus aureus [19] = assay: Antibacterial activity against methicillin-resistant Staphylococcus aureus USA600 measured after overnight incubation by broth double-dilution method; format: functional; procedure, shortened: as §1
# Staphylococcus aureus [20] = assay: Antibacterial activity against methicillin-sensitive Staphylococcus aureus ATCC 6538 measured after overnight incubation by broth double-dilution method; format: functional; procedure, shortened: as §1
# [21] = system: Mycolicibacterium smegmatis; assay: Antibacterial activity against Mycobacterium smegmatis MC2-155 measured after overnight incubation by broth double-dilution method; format: functional; conditions: str. MC2 155; procedure, shortened: as §1
# Staphylococcus aureus [22] = assay: Antibacterial activity against methicillin-resistant Staphylococcus aureus NRS51 measured after overnight incubation by broth double-dilution method; format: functional; procedure, shortened: as §1
# Staphylococcus aureus [23] = assay: Antibacterial activity against methicillin-resistant Staphylococcus aureus USA300 measured after overnight incubation by broth double-dilution method; format: functional; procedure, shortened: as §1
# Staphylococcus aureus [24] = assay: Antibacterial activity against methicillin-resistant Staphylococcus aureus BRS3 measured after overnight incubation by broth double-dilution method; format: functional; procedure, shortened: as §1
# Staphylococcus aureus [25] = assay: Antibacterial activity against methicillin-resistant Staphylococcus aureus NRS4 measured after overnight incubation by broth double-dilution method; format: functional; procedure, shortened: as §1
# Enterococcus faecalis [26] = assay: Antibacterial activity against Enterococcus faecalis ATCC 29212 measured after overnight incubation by broth double-dilution method; format: functional; procedure, shortened: as §2
# Listeria monocytogenes = assay: Antibacterial activity against Listeria monocytogenes ATCC 19115 measured after overnight incubation by broth double-dilution method; format: functional; procedure, shortened: as §2
# Staphylococcus aureus [27] = assay: Antibacterial activity against methicillin-resistant Staphylococcus aureus G1 measured after overnight incubation by broth double-dilution method; format: functional; procedure, shortened: as §1
# Staphylococcus aureus [28] = assay: Antibacterial activity against methicillin-resistant Staphylococcus aureus USA200 measured after overnight incubation by broth double-dilution method; format: functional; procedure, shortened: as §1
# Staphylococcus aureus [29] = assay: Antibiofilm activity against methicillin-sensitive Staphylococcus aureus ATCC 6538 assessed as reduction of biofilm at […] measured after 24 hrs by crystal violet staining based method relative to control; format: functional; parameters: scale not given: the % may be the effect or the level left
# Staphylococcus aureus [30] = assay: Antibacterial activity against methicillin-resistant Staphylococcus aureus USA100 measured after overnight incubation by broth double-dilution method; format: functional; procedure, shortened: as §1
# Staphylococcus aureus [31] = assay: Antibacterial activity against methicillin-sensitive Staphylococcus aureus ATCC 25923 measured after overnight incubation by broth double-dilution method; format: functional; procedure, shortened: as §1
# Staphylococcus aureus [32] = assay: Antibacterial activity against methicillin-resistant Staphylococcus aureus C7 measured after overnight incubation by broth double-dilution method; format: functional; procedure, shortened: as §1
# Mus musculus = species on record: Mus musculus; assay: Cytotoxicity against mouse RBCs assessed as hemolysis at 0.24 to 31.2 ug/ml measured after 1 hr; format: toxicity; conditions: erythrocyte
# Procedure, shortened: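 Murine red blood cells were exposed to compounds at various concentrations, with amikacin as a control. Percent hemolysis was scored against untreated cells (0%) and 1% Triton X (100%).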
# Staphylococcus aureus [33] = assay: Antibacterial activity against methicillin-resistant Staphylococcus aureus G14 measured after overnight incubation by broth double-dilution method; format: functional; procedure, shortened: as §1
# Staphylococcus aureus [34] = assay: Bacteriostatic activity against methicillin-resistant Staphylococcus aureus S22 at 0.5 times MIC measured up to 3 to 6 hrs by time kill analysis; format: functional
# Staphylococcus aureus [35] = assay: Antibacterial activity against methicillin-resistant Staphylococcus aureus C19 measured after overnight incubation by broth double-dilution method; format: functional; procedure, shortened: as §1
# Staphylococcus aureus [36] = assay: Antibacterial activity against methicillin-resistant Staphylococcus aureus 1 measured after overnight incubation by broth double-dilution method; format: functional; procedure, shortened: as §1
# Staphylococcus aureus [37] = assay: Antibacterial activity against methicillin-resistant Staphylococcus aureus 2 measured after overnight incubation by broth double-dilution method; format: functional; procedure, shortened: as §1
# Staphylococcus aureus [38] = assay: Antibacterial activity against methicillin-resistant Staphylococcus aureus S24 measured after overnight incubation by broth double-dilution method; format: functional; procedure, shortened: as §1
# Enterococcus faecalis [39] = assay: Antibacterial activity against Enterococcus faecalis ATCC 49533 measured after overnight incubation by broth double-dilution method; format: functional; procedure, shortened: as §2
# Staphylococcus aureus [40] = assay: Antibacterial activity against methicillin-resistant Staphylococcus aureus C2 measured after overnight incubation by broth double-dilution method; format: functional; procedure, shortened: as §1
smiles,measurement,setting,value
CCCCCCCCn1sc2ccccc2c1=O,MIC,Enterococcus,0.5 µg/mL
same,Activity,Staphylococcus aureus [1],Active
same,Activity,Staphylococcus aureus [2],Active
same,MIC,Staphylococcus aureus [3],1 µg/mL
same,Activity,[4],> 20%
same,MIC,Staphylococcus aureus [5],1 µg/mL
same,MIC,Staphylococcus aureus [6],1 µg/mL
same,MIC,Staphylococcus aureus [7],1 µg/mL
same,MIC,Staphylococcus aureus [8],1 µg/mL
same,MIC,Enterococcus faecium,2 µg/mL
same,MIC,[9],1 µg/mL
same,Activity,Staphylococcus aureus [10],Active
same,hemolysis at 1 h,[11],≤ 20%
same,MIC,Staphylococcus aureus [12],0.5 µg/mL
same,MIC,Staphylococcus aureus [13],2 µg/mL
same,MIC,Staphylococcus aureus [14],1 µg/mL
same,MIC,Staphylococcus aureus [15],1 µg/mL
same,MIC,Staphylococcus aureus [16],1 µg/mL
same,Activity,[17],Active
same,MIC,Staphylococcus aureus [18],≤ 0.25 µg/mL
same,MIC,Staphylococcus aureus [19],3.9 µg/mL
same,MIC,Staphylococcus aureus [20],1 µg/mL
same,MIC,[21],2 µg/mL
same,MIC,Staphylococcus aureus [22],1 µg/mL
same,MIC,Staphylococcus aureus [23],2 µg/mL
same,MIC,Staphylococcus aureus [24],1 µg/mL
same,MIC,Staphylococcus aureus [25],1 µg/mL
same,MIC,Enterococcus faecalis [26],> 125 µg/mL
same,MIC,Listeria monocytogenes,1 µg/mL
same,MIC,Staphylococcus aureus [27],≤ 0.25 µg/mL
same,MIC,Staphylococcus aureus [28],3.9 µg/mL
same,Activity,Staphylococcus aureus [29],40%
same,MIC,Staphylococcus aureus [30],2 µg/mL
same,MIC,Staphylococcus aureus [31],1 µg/mL
same,MIC,Staphylococcus aureus [32],1 µg/mL
same,Activity,Mus musculus,Non-Toxic
same,MIC,Staphylococcus aureus [33],1 µg/mL
same,Activity,Staphylococcus aureus [34],Active
same,MIC,Staphylococcus aureus [35],0.5 µg/mL
same,MIC,Staphylococcus aureus [36],0.5 µg/mL
same,MIC,Staphylococcus aureus [37],1 µg/mL
same,MIC,Staphylococcus aureus [38],1 µg/mL
same,MIC,Enterococcus faecalis [39],> 125 µg/mL
same,MIC,Staphylococcus aureus [40],0.5 µg/mL
